Assay results taken from ChEMBL document CHEMBL4184147, “Polyphenolic Phytochemicals in Cancer Prevention and Therapy: Bioavailability versus Bioefficacy” (J Med Chem, 2017).

Experiments:
[1] = tested on: NCI-H460; test: Cytotoxicity against human NCI-H460 cells assessed as decrease in cell viability after 48 hrs by MTT assay; assay type: functional, cell-based; settings: NCI-H460, 48 h
[2] = tested on: BXPC-3; test: Cytotoxicity against human BxPC3 cells assessed as decrease in cell viability after 48 hrs by MTT assay; assay type: functional, cell-based; settings: BXPC-3, 48 h
[3] = tested on: PANC-1; test: Cytotoxicity against human PANC1 cells assessed as decrease in cell viability after 48 hrs by MTT assay; assay type: functional, cell-based; settings: PANC-1, 48 h
[4] = Cytotoxicity against human MML1 cells assessed as decrease in cell viability after 48 hrs by MTT assay; assay type: functional, cell-based
[5] = tested on: SK-MEL-2; test: Cytotoxicity against human SK-MEL-2 cells assessed as decrease in cell viability after 48 hrs by MTT assay; assay type: functional, cell-based; settings: SK-MEL-2, 48 h
[6] = tested on: MDA-MB-231; test: Cytotoxicity against human MDA-MB-231 cells assessed as cell viability at 41 uM after 48 hrs by MTT assay; assay type: functional; settings: MDA-MB-231, 48 h, read-out: Activity
[7] = tested on: T47D; test: Cytotoxicity against human T47D cells assessed as cell viability at 41 uM after 48 hrs by MTT assay; assay type: functional; settings: read-out: Activity
[8] = tested on: HT-29; test: Cytotoxicity against human HT-29 cells assessed as cell viability at 41 uM after 48 hrs by MTT assay; assay type: functional; settings: HT-29, 48 h, read-out: Activity
[9] = tested on: COLO 201; test: Cytotoxicity against human COLO201 cells assessed as cell viability at 41 uM after 48 hrs by MTT assay; assay type: functional; settings: COLO 201, 48 h, read-out: Activity
[10] = tested on: A549; test: Cytotoxicity against human A549 cells assessed as cell viability at 41 uM after 48 hrs by MTT assay; assay type: functional; settings: A549, 48 h, read-out: Activity
[11] = tested on: NCI-H460; test: Cytotoxicity against human NCI-H460 cells assessed as cell viability at 41 uM after 48 hrs by MTT assay; assay type: functional; settings: NCI-H460, 48 h, read-out: Activity
[12] = tested on: BXPC-3; test: Cytotoxicity against human BxPC3 cells assessed as cell viability at 41 uM after 48 hrs by MTT assay; assay type: functional; settings: BXPC-3, 48 h, read-out: Activity
[13] = tested on: PANC-1; test: Cytotoxicity against human PANC1 cells assessed as cell viability at 41 uM after 48 hrs by MTT assay; assay type: functional; settings: PANC-1, 48 h, read-out: Activity
[14] = Cytotoxicity against human MML1 cells assessed as cell viability at 41 uM after 48 hrs by MTT assay; assay type: functional; settings: read-out: Activity
[15] = tested on: SK-MEL-2; test: Cytotoxicity against human SK-MEL-2 cells assessed as cell viability at 41 uM after 48 hrs by MTT assay; assay type: functional; settings: SK-MEL-2, 48 h, read-out: Activity
[16] = tested on: U-87 MG; test: Cytotoxicity against human U87 cells assessed as cell viability at 41 uM after 48 hrs by MTT assay; assay type: functional, U-87MG ATCC; settings: read-out: Activity
[17] = tested on: LN-229; test: Cytotoxicity against human LN229 cells assessed as cell viability at 41 uM after 48 hrs by MTT assay; assay type: functional; settings: LN-229, 48 h, read-out: Activity
[18] = Cmax in mouse at 10 mg/kg, iv by LC-MS/MS method; assay type: ADME, organism-based; parameters: dose 10 mg/kg, route intravenous; settings: in vivo
Procedure, shortened: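 Mouse iv dosing used polyphenol dissolved in DMSO:ethanol (2:1), with total injected volume never above 30 μL. Plasma levels were measured by previously described methods.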

[19] = Plasma concentration in mouse at 100 mg/kg, po at 60 mins by LC-MS/MS method; assay type: ADME, organism-based
Procedure, shortened: (§1)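 For IV dosing, compound dissolved in DMSO:ethanol (2:1), total volume no more than 30 μL. For oral dosing, compound given in a self-microemulsifying delivery system (60% surfactant, emulsifier OP:Cremophor EL 1:1; 30% PEG 400; 10% ethyl oleate), total volume no more than 100 μL. Plasma levels measured by previously described methods.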

[20] = Plasma concentration in mouse at 10 mg/kg, iv at 60 mins by LC-MS/MS method; assay type: ADME, organism-based; procedure, shortened: as §1
[21] = tested on: Mus musculus; test: (§2) Cmax in mouse at 100 mg/kg, po by HPLC method; assay type: ADME, organism-based; parameters: dose 100 mg/kg, route oral; settings: in vivo
Procedure, shortened: (§3)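 For oral dosing, polyphenol was dissolved in a self-microemulsifying delivery system: 60% surfactant (emulsifier OP:Cremophor EL 1:1), 30% cosurfactant (PEG 400) and 10% oil (ethyl oleate). Total volume given was never above 100 μL. Plasma levels were quantified by previously described methods.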

[22] = tested on: Mus musculus; test: (§4) Tmax in mouse at 100 mg/kg, po by HPLC method; assay type: ADME, organism-based; settings: in vivo
Procedure, shortened: (§5)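 Given orally in a self-microemulsifying delivery system (60% surfactant, emulsifier OP:Cremophor EL 1:1; 30% PEG 400 cosurfactant; 10% ethyl oleate oil), total volume no more than 100 μL. Plasma levels measured by previously described methods.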

[23] = tested on: Lipid bilayer; test: Induction of DOPC/n-decane bilayer property changes assessed as concentration required to double gramicidin-induced quencher influx rate by […]
[24] = tested on: U-87 MG; test: Cytotoxicity against human U87 cells assessed as decrease in cell viability after 48 hrs by trypan blue exclusion and LDH release
[25] = tested on: T47D; test: Cytotoxicity against human T47D cells assessed as decrease in cell viability after 48 hrs by trypan blue exclusion and LDH release
[26] = tested on: A549; test: Cytotoxicity against human A549 cells assessed as decrease in cell viability after 48 hrs by trypan blue exclusion and LDH release; settings: A549, 48 h
[27] = tested on: HT-29; test: Cytotoxicity against human HT-29 cells assessed as decrease in cell viability after 48 hrs by trypan blue exclusion and LDH release; settings: HT-29, 48 h
[28] = tested on: LN-229; test: Cytotoxicity against human LN229 cells assessed as decrease in cell viability after 48 hrs by trypan blue exclusion and LDH release; settings: LN-229, 48 h
[29] = tested on: COLO 201; test: Cytotoxicity against human COLO201 cells assessed as decrease in cell viability after 48 hrs by trypan blue exclusion and LDH release; settings: COLO 201, 48 h
[30] = tested on: MDA-MB-231; test: Cytotoxicity against human MDA-MB-231 cells assessed as decrease in cell viability after 48 hrs by trypan blue exclusion and LDH release; settings: MDA-MB-231, 48 h
[31] = tested on: MDA-MB-231; test: Cytotoxicity against human MDA-MB-231 cells assessed as cell viability at 14 uM after 48 hrs by MTT assay; assay type: functional; settings: MDA-MB-231, 48 h, read-out: Activity
[32] = tested on: T47D; test: Cytotoxicity against human T47D cells assessed as cell viability at 14 uM after 48 hrs by MTT assay; assay type: functional; settings: read-out: Activity
[33] = tested on: HT-29; test: Cytotoxicity against human HT-29 cells assessed as cell viability at 14 uM after 48 hrs by MTT assay; assay type: functional; settings: HT-29, 48 h, read-out: Activity
[34] = tested on: COLO 201; test: Cytotoxicity against human COLO201 cells assessed as cell viability at 14 uM after 48 hrs by MTT assay; assay type: functional; settings: COLO 201, 48 h, read-out: Activity
[35] = tested on: A549; test: Cytotoxicity against human A549 cells assessed as cell viability at 14 uM after 48 hrs by MTT assay; assay type: functional; settings: A549, 48 h, read-out: Activity
[36] = tested on: NCI-H460; test: Cytotoxicity against human NCI-H460 cells assessed as cell viability at 14 uM after 48 hrs by MTT assay; assay type: functional; settings: NCI-H460, 48 h, read-out: Activity
[37] = tested on: BXPC-3; test: Cytotoxicity against human BxPC3 cells assessed as cell viability at 14 uM after 48 hrs by MTT assay; assay type: functional; settings: BXPC-3, 48 h, read-out: Activity
[38] = tested on: PANC-1; test: Cytotoxicity against human PANC1 cells assessed as cell viability at 14 uM after 48 hrs by MTT assay; assay type: functional; settings: PANC-1, 48 h, read-out: Activity
[39] = Cytotoxicity against human MML1 cells assessed as cell viability at 14 uM after 48 hrs by MTT assay; assay type: functional; settings: read-out: Activity
[40] = tested on: SK-MEL-2; test: Cytotoxicity against human SK-MEL-2 cells assessed as cell viability at 14 uM after 48 hrs by MTT assay; assay type: functional; settings: SK-MEL-2, 48 h, read-out: Activity
[41] = tested on: U-87 MG; test: Cytotoxicity against human U87 cells assessed as cell viability at 14 uM after 48 hrs by MTT assay; assay type: functional, U-87MG ATCC; settings: read-out: Activity
[42] = tested on: LN-229; test: Cytotoxicity against human LN229 cells assessed as cell viability at 14 uM after 48 hrs by MTT assay; assay type: functional; settings: LN-229, 48 h, read-out: Activity
[43] = Tmax in mouse at 10 mg/kg, iv by LC-MS/MS method; assay type: ADME, organism-based; settings: in vivo; procedure, shortened: as §1
[44] = as §2; assay type: ADME, organism-based; parameters: dose 100 mg/kg, route oral; settings: in vivo; procedure, shortened: as §3
[45] = as §4; assay type: ADME, organism-based; settings: in vivo; procedure, shortened: as §5
[46] = tested on: Homo sapiens; test: Renal toxicity in patient assessed as decrease in glomerular flow rate at 1400 mg/m'2, iv administered as bolus dose measured after 24 hrs relative to control; assay type: organism-based; parameters: scale not given: the % may be the effect or the level left; settings: in vivo

## COc1cc(/C=C/C(=O)CC(=O)/C=C/c2ccc(O)c(OC)c2)ccc1O [CURCUMIN]
[1]
  IC50: 15 µM
[2]
  IC50: 29 µM
[3]
  IC50: 53 µM
[4]
  IC50: 19 µM
[5]
  IC50: 36 µM
[6]
  viability at 41 µM: 90%
[7]
  viability at 41 µM: 88%
[8]
  viability at 41 µM: 83%
[9]
  viability at 41 µM: 81%
[10]
  viability at 41 µM: 96%
[11]
  viability at 41 µM: 95%
[12]
  viability at 41 µM: 102%
[13]
  viability at 41 µM: 99%
[14]
  viability at 41 µM: 105%
[15]
  viability at 41 µM: 97%
[16]
  viability at 41 µM: 92%
[17]
  viability at 41 µM: 91%
[18]
  Cmax: 81 µM
[19]
  concentration at 1 h: < 1 µM
[20]
  concentration at 1 h: < 1 µM
[21]
  Cmax: 27 µM
[22]
  Tmax: 15 min
[23]
  Activity: 8.6 µM
[24]
  IC50: 16 µM
[25]
  IC50: 19 µM
[26]
  IC50: 18 µM
[27]
  IC50: 14 µM
[28]
  IC50: 15 µM
[29]
  IC50: 18 µM
[30]
  IC50: 12 µM

## O=c1c(O)c(-c2ccc(O)c(O)c2)oc2cc(O)cc(O)c12 [QUERCETIN]
[1]
  IC50: 12 µM
[2]
  IC50: 16 µM
[3]
  IC50: 62 µM
[4]
  IC50: 15 µM
[5]
  IC50: 12 µM
[31]
  viability at 14 µM: 103%
[32]
  viability at 14 µM: 100%
[33]
  viability at 14 µM: 94%
[34]
  viability at 14 µM: 101%
[35]
  viability at 14 µM: 104%
[36]
  viability at 14 µM: 95%
[37]
  viability at 14 µM: 96%
[38]
  viability at 14 µM: 102%
[39]
  viability at 14 µM: 103%
[40]
  viability at 14 µM: 97%
[41]
  viability at 14 µM: 97%
[42]
  viability at 14 µM: 106%
[18]
  Cmax: 27 µM
[43]
  Tmax: 5 min
[19]
  concentration at 1 h: < 1 µM
[20]
  concentration at 1 h: < 1 µM
[44]
  Cmax: 8 µM
[45]
  Tmax: 15 min
[46]
  Activity: 20%
[24]
  IC50: 23 µM
[25]
  IC50: 11 µM
[26]
  IC50: 13 µM
[27]
  IC50: 18 µM
[28]
  IC50: 12 µM
[29]
  IC50: 19 µM
[30]
  IC50: 20 µM
